Assay results as given in the array DNA melting data of Ke et al. (doi:10.1101/2024.01.08.574731).

Key:
[1] = folding enthalpy; higher = less favourable; fluorescence melt of hairpins on a sequencing array, two-state fit; settings: sodium 0.088 M
Procedure, shortened: (§1)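 Bootstrapped two-state fits yielded melting temperature and folding enthalpy for library hairpins. Cy3 fluorescence, with annealed Cy3 and quencher oligos, was imaged on a sequenced MiSeq flow cell in 50 mM Na-HEPES pH 8.0, 25 mM NaCl in 2.5 °C steps up to 60 °C, and normalised to pre-quench Cy3 and to control constructs. Four replicates were combined by inverse variance, and fitted temperatures were raised by 9.35 °C to match UV melts.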

[2] = melting temperature; fluorescence melt of hairpins on a sequencing array, two-state fit, raised by 9.35 °C to match UV melts; settings: sodium 0.088 M
Procedure, shortened: as §1

Row | Sequence | folding enthalpy [1] | Tm [2]
1 | GATCATATCTATGATC ((((((....)))))) | -41.6 kcal/mol | 48.5 °C
2 | GATCATATGAATGATC ((((((....)))))) | -31.7 kcal/mol | 45.7 °C
3 | GATCATCAAATGATC ((((((...)))))) | -25.1 kcal/mol | 41.1 °C
4 | GATCATCAAGATGATC ((((((....)))))) | -40.4 kcal/mol | 49.8 °C
5 | GATCATCACTATGATC ((((((....)))))) | -31.3 kcal/mol | 48.6 °C
6 | GATCATCATAATGATC ((((((....)))))) | -36.3 kcal/mol | 47.1 °C
7 | GATCATCATTATGATC ((((((....)))))) | -34.6 kcal/mol | 46.8 °C
8 | GATCATCCATATGATC ((((((....)))))) | -34.9 kcal/mol | 47 °C
9 | GATCATCCCAATGATC ((((((....)))))) | -36.2 kcal/mol | 48.2 °C
10 | GATCATCCGATGATC ((((((...)))))) | -33.3 kcal/mol | 46.8 °C
11 | GATCATCCGTATGATC ((((((....)))))) | -38.9 kcal/mol | 47.8 °C
12 | GATCATCCTGATGATC ((((((....)))))) | -41.7 kcal/mol | 54.5 °C
13 | GATCATCGAATGATC ((((((...)))))) | -25.6 kcal/mol | 43.6 °C
14 | GATCATCGAGATGATC ((((((....)))))) | -45.2 kcal/mol | 54.2 °C
15 | GATCATCGGCATGATC ((((((....)))))) | -32 kcal/mol | 44.7 °C
16 | GATCATCTACATGATC ((((((....)))))) | -38.5 kcal/mol | 46.2 °C
17 | GATCATCTCTATGATC ((((((....)))))) | -38.9 kcal/mol | 47.1 °C
18 | GATCATCTGATGATC ((((((...)))))) | -37.5 kcal/mol | 46.3 °C
19 | GATCATGAATATGATC ((((((....)))))) | -46.8 kcal/mol | 54.5 °C
20 | GATCATGATCATGATC ((((((....)))))) | -52.3 kcal/mol | 51.4 °C
21 | GATCATGATGATGATC ((((((....)))))) | -32.3 kcal/mol | 47.5 °C
22 | GATCATGCAATGATC ((((((...)))))) | -46 kcal/mol | 59.2 °C
23 | GATCATGCATATGATC ((((((....)))))) | -55.8 kcal/mol | 55.4 °C
24 | GATCATGCCCATGATC ((((((....)))))) | -43 kcal/mol | 53.5 °C

Row | Sequence | folding enthalpy [1] | Tm [2]
25 | GATCATGCGAAAGCAATC (((..(((....)))))) | -9.85 kcal/mol | 22.5 °C
26 | GATCATGCGCATGATC ((((((....)))))) | -57.1 kcal/mol | 57.2 °C
27 | GATCATGCTAATGATC ((((((....)))))) | -42.7 kcal/mol | 57.2 °C
28 | GATCATGCTATGATC ((((((...)))))) | -27.9 kcal/mol | 49.9 °C
29 | GATCATGGCTATGATC ((((((....)))))) | -40.6 kcal/mol | 53.7 °C
30 | GATCATGGTATGATC ((((((...)))))) | -36.3 kcal/mol | 48.9 °C
31 | GATCATGTAATGATC ((((((...)))))) | -39.8 kcal/mol | 57.4 °C
32 | GATCATGTCAATGATC ((((((....)))))) | -40 kcal/mol | 56.9 °C
33 | GATCATTAATATGATC ((((((....)))))) | -37.1 kcal/mol | 45.5 °C
34 | GATCATTAGAATGATC ((((((....)))))) | -28.6 kcal/mol | 45.8 °C
35 | GATCATTATATGATC ((((((...)))))) | -40.2 kcal/mol | 48.8 °C
36 | GATCATTCAGATGATC ((((((....)))))) | -36.9 kcal/mol | 46.9 °C
37 | GATCATTCGTATGATC ((((((....)))))) | -33.3 kcal/mol | 48.1 °C
38 | GATCATTCTTATGATC ((((((....)))))) | -40.9 kcal/mol | 48.6 °C
39 | GATCATTGCAATGATC ((((((....)))))) | -44.8 kcal/mol | 52.3 °C
40 | GATCATTGCTATGATC ((((((....)))))) | -36 kcal/mol | 47.8 °C
41 | GATCATTGGGATGATC ((((((....)))))) | -38.8 kcal/mol | 49.5 °C
42 | GATCATTGTATGATC ((((((...)))))) | -30.9 kcal/mol | 49.5 °C
43 | GATCATTTAAATGATC ((((((....)))))) | -46.3 kcal/mol | 48.4 °C
44 | GATCATTTCAATGATC ((((((....)))))) | -42.2 kcal/mol | 52.3 °C
45 | GATCATTTTAATGATC ((((((....)))))) | -53.2 kcal/mol | 53.6 °C
46 | GATCCAAAAATGGATC ((((((....)))))) | -26.4 kcal/mol | 42.9 °C
47 | GATCCAAACCTGGATC ((((((....)))))) | -40.8 kcal/mol | 49.8 °C
48 | GATCCAAACGTGGATC ((((((....)))))) | -37.4 kcal/mol | 49 °C

Row | Sequence | folding enthalpy [1] | Tm [2]
49 | GATCCAAACTGGATC ((((((...)))))) | -43 kcal/mol | 50.4 °C
50 | GATCCAAATCTGGATC ((((((....)))))) | -33.8 kcal/mol | 47.4 °C
51 | GATCCAACACTGGATC ((((((....)))))) | -43 kcal/mol | 48.1 °C
52 | GATCCAACCATGGATC ((((((....)))))) | -35.5 kcal/mol | 50 °C
53 | GATCCAACTCTGGATC ((((((....)))))) | -30.9 kcal/mol | 49.2 °C
54 | GATCCAAGATTGGATC ((((((....)))))) | -40 kcal/mol | 50.3 °C
55 | GATCCAAGTATGGATC ((((((....)))))) | -36.5 kcal/mol | 50.3 °C
56 | GATCCAAGTTTGGATC ((((((....)))))) | -41.1 kcal/mol | 52.1 °C
57 | GATCCAATAATGGATC ((((((....)))))) | -31.1 kcal/mol | 47.5 °C
58 | GATCCAATCTGGATC ((((((...)))))) | -33.1 kcal/mol | 51.8 °C
59 | GATCCACAAGTGGATC ((((((....)))))) | -38.6 kcal/mol | 57.9 °C
60 | GATCCACAATGGATC ((((((...)))))) | -30.7 kcal/mol | 48.3 °C
61 | GATCCACACTGGATC ((((((...)))))) | -33.2 kcal/mol | 50.7 °C
62 | GATCCACAGGTGGATC ((((((....)))))) | -40.9 kcal/mol | 57 °C
63 | GATCCACCCGTGGATC ((((((....)))))) | -40.4 kcal/mol | 57.9 °C
64 | GATCCACCCTGGATC ((((((...)))))) | -33.8 kcal/mol | 51 °C
65 | GATCCACGGTGGATC ((((((...)))))) | -43.6 kcal/mol | 50.6 °C
66 | GATCCACTAATGGATC ((((((....)))))) | -32.7 kcal/mol | 49.8 °C
67 | GATCCACTATTGGATC ((((((....)))))) | -40.9 kcal/mol | 49.8 °C
68 | GATCCACTCATGGATC ((((((....)))))) | -41.5 kcal/mol | 52.5 °C
69 | GATCCACTCCTGGATC ((((((....)))))) | -38.4 kcal/mol | 50.3 °C
70 | GATCCACTTTTGGATC ((((((....)))))) | -34.6 kcal/mol | 50.6 °C
71 | GATCCAGATGTGGATC ((((((....)))))) | -35.4 kcal/mol | 51.1 °C
72 | GATCCAGCAATGGATC ((((((....)))))) | -41.6 kcal/mol | 56.8 °C
